The results in this text go back to ChEMBL document CHEMBL4196006, “Aryl thiosemicarbazones for the treatment of trypanosomatidic infections” (Eur J Med Chem, 2018).

For series [1], the system named is Leishmania infantum. Put plainly: Antileishmanial activity against Leishmania infantum amastigote form assessed as parasite growth inhibition at 50 uM after 72 hrs by steady-Glo reagent based assay relative to control. It counts as functional. In outline: (§1)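 Intramacrophage L. infantum amastigotes in THP-1-derived macrophages, tested at 50 μM or in dose-response. Plates held 72 h at 37 °C, 5% CO2. Medium was replaced by PBS, macrophages lysed, and parasites read by Steady-Glo luminescence. High-content imaging gave host cell number, infection ratio (infected/total cells) and parasites per infected cell. Values are means of at least two independent experiments.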

A further series concerns Trypanosoma cruzi. Put plainly: Antitrypanosomal activity against Trypanosoma cruzi amastigote form infected in human U2OS cells assessed as parasite growth inhibition at 50 uM after 72 hrs relative to control. It counts as functional. To be noted: read-out: GI. In outline: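 U2OS monolayers grown for 24 h, then infected with tissue-derived trypomastigotes of T. cruzi Y strain. Compounds were added 24 h after infection at 50 μM (single-point) or in dose-response, with 72 h exposure. Plates were fixed, stained and analysed by high-content imaging; activity was normalized to infected and non-infected controls. Means of at least two experiments; benznidazole as reference.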

In series [2] the test system is Trypanosoma brucei. Put plainly: Potentiation of methotrexate-induced antitrypanosomal activity against Trypanosoma brucei Lister 427 bloodstream form assessed as combination index at EC50 after 72 hrs by resazurin dye-based assay. The class given is functional.
For series [3], the system named is Trypanosoma brucei. Put plainly: Potentiation of methotrexate-induced antitrypanosomal activity against Trypanosoma brucei Lister 427 bloodstream form assessed as dose reduction index for methotrexate at EC50 after 72 hrs by resazurin dye-based assay. The class given is functional.
The target of the next series is CYP2C19 (Homo sapiens, UniProt P33261). The series is described as follows: Inhibition of human microsomal CYP2C19 expressed in baculovirus infected BTI-TN-5B1-4 cells at 10 uM incubated for 30 mins by luciferase assay relative to control. It counts as ADME. In outline:
(§2)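 CYP1A2, 2C9, 2C19, 2D6 and 3A4 in microsomes from baculovirus-infected insect cells, each with a P450-Glo luminogenic substrate. Inhibition read as loss of light; single-point at 10 μM, triplicate.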

A further series has as its target CYP2D6 (Homo sapiens, UniProt P10635). Put plainly: Inhibition of human microsomal CYP2D6 expressed in baculovirus infected BTI-TN-5B1-4 cells at 10 uM incubated for 30 mins by luciferase assay relative to control. It counts as ADME. The method in brief:
as §2

Series [4] can be described thus: Cytotoxicity against human THP1 cells assessed as viable cells at 100 uM after 72 hrs by MTT assay relative to control. The class given is cell-based, THP-1. To be noted: read-out: Activity. The method in brief:
(§3)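 THP-1-derived macrophages exposed to compounds for 72 h, tested at 100 μM or in dose-response; viability read by MTT colorimetric assay.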
A general note: Tetrazolium assays rely on reduction of a dye to a coloured formazan, in cell work by metabolically active cells.

Series [5] has as its system Trypanosoma brucei. Put plainly: Antitrypanosomal activity against Trypanosoma brucei Lister 427 bloodstream form at 6:1 methotrexate to test compound ratio after 72 hrs by resazurin dye-based assay. The class given is functional, organism-based. To be noted: Lister 427, 72 h.
Series [6] in a line: Selectivity ratio of EC50 for Trypanosoma cruzi amastigote form to EC50 for Trypanosoma brucei Lister 427 bloodstream form. The class given is functional.
The nature of series [7]: Cytotoxicity against human A549 cells assessed as growth inhibition at 10 uM after 48 hrs by CellTiter-Glo assay relative to control; values are per cent of control. To be noted: A549 cells. (In general: ATP-based viability assays read luminescence as a measure of living cells.)
For series [8], the system named is Leishmania infantum. Put plainly: Antileishmanial activity against Leishmania infantum amastigote form after 72 hrs by steady-Glo reagent based assay. It counts as functional, organism-based. In outline: as §1
The nature of series [9]: Cytotoxicity against human THP1 cells assessed as decrease in viable cells after 72 hrs by MTT assay. The class given is cell-based, THP-1. To be noted: THP1 cells. The method in brief:
as §3

Series [10] can be described thus: Selectivity index, ratio of CC50 for human THP1 cells to EC50 for Leishmania infantum amastigote form. To be noted: read-out: Ratio CC50/EC50. The class given is toxicity. The method in brief: (§4)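 Selectivity index = CC50 in the human host or cytotoxicity cell line divided by parasite EC50.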
Series [11] is described as follows: Selectivity index, ratio of CC50 for human U2OS cells to EC50 for Trypanosoma cruzi amastigote form. The class given is toxicity. The settings on record: read-out: Ratio CC50/EC50. In outline:
as §4

Series [12] has as its system Trypanosoma brucei. Put plainly: Antitrypanosomal activity against Trypanosoma brucei Lister 427 bloodstream form at 30:1 methotrexate to test compound ratio after 72 hrs by resazurin dye-based assay. The class given is functional, organism-based. The settings on record: Lister 427, 72 h.
Series [13] is described as follows: Cytotoxicity against human U2OS cells assessed as decrease in viable cells after 72 hrs by cell number count in anti-T. cruzi high content imaging assay. The settings on record: U2OS cells.

Molecules are shown by their SMILES. Active and inactive are the calls of the source. The calls are words filed in the database; no cut-off is given here.

CYP2C19, sequence (P33261 whole entry): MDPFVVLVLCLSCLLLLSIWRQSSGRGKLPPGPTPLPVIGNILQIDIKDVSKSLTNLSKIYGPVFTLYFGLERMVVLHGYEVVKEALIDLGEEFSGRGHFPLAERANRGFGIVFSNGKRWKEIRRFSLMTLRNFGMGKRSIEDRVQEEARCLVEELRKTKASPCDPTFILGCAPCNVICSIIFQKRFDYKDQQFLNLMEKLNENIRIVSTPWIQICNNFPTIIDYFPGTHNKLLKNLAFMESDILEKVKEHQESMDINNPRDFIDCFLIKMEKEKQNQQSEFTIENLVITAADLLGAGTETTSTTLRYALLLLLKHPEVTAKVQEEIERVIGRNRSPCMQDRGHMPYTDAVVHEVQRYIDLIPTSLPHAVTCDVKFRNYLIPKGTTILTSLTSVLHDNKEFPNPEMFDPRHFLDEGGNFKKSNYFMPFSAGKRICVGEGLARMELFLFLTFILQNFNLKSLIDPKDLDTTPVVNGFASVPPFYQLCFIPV
CYP2D6, sequence (P10635 whole entry): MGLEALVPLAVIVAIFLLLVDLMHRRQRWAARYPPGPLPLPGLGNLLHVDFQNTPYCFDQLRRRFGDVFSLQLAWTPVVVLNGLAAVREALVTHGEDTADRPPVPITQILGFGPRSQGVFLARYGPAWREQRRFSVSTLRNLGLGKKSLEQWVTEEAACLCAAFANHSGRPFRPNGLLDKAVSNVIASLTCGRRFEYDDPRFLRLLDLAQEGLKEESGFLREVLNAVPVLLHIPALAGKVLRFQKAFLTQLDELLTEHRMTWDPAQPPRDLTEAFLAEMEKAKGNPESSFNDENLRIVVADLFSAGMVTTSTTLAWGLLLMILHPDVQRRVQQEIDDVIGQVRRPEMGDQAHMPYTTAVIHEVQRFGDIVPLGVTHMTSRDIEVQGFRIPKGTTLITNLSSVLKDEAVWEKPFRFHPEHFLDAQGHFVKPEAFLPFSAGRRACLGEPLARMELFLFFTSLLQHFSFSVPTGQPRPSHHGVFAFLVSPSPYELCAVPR

Turning to `COc1ccc(-c2cccc(/C=N/NC(N)=S)c2)cc1OC`, the “growth inhibition (GI)” value with Leishmania infantum [1] was “inactive”. Further, the inhibition of growth at 50 µM in the series with Trypanosoma cruzi amounted to 82.4%. Also, the CI in the series on Trypanosoma brucei [2] is listed as 0.28. The Activity in the series with Trypanosoma brucei [3] is recorded as 6.36. For the same compound, the inhibition at 0.5 h, 10 µM at CYP2C19 was determined as 22.2%; against CYP2D6, 29.2%. Further, the viability at 72 h, 100 µM in [4] was 40.9%. The concentration for a half-maximal effect (EC50) in the series with Trypanosoma brucei [5] came out at 0.59 µM. In addition, the Ratio EC50 in [6] stood at 4. For the same compound, in series [7], the cell growth (% of control) at 48 h, 10 µM came to 90.5%.

Turning to `NC(=S)N/N=C/c1ccc(OCc2ccc(Cl)c(Cl)c2)cc1`, the inhibition of growth at 50 µM with Leishmania infantum [1] (read-out: GI) and with Trypanosoma cruzi was 80.5% each time. Also, the EC50 in the series on Leishmania infantum [8] was 6.14 µM; in the series on Trypanosoma brucei [12] it was 0.11 µM. Also, in the series on Trypanosoma brucei [2], the CI was found to be 0.41. In the series with Trypanosoma brucei [3], the Activity is 6.56. Moreover, the inhibition at 0.5 h, 10 µM was found to be 10.4% at CYP2C19 and 39.3% against CYP2D6. In addition, the viability at 72 h, 100 µM in [4] is 38.8%. Also, the half-maximal cytotoxic concentration (CC50) at 72 h was 82 µM in series [9] and 72 µM in series [13]. Moreover, the values for the selectivity ratio in series [10] and in [11] were 13 and 55, respectively. For the same compound, the cell growth (% of control) at 48 h, 10 µM in series [7] was 72.5%.

As a reminder, the inhibition is the relative decrease from the control value, in per cent. Higher therefore signals strong suppression. The term EC50 denotes the concentration at which the effect is half-maximal. Usually CC50 stands for the concentration at which the toxic effect on the cells reaches its halfway point.
